The subject of one data set is human melanocytes. Conditions: doses between 1.25 and 10 μM; cited from earlier work.
A further data set concerns tyrosinase. As to conditions: treating hyperpigmentation disorders; cited from earlier work.
The subject of data set [1] is cultured human melanoma cells. As to conditions: cited from earlier work.
In the next data set the test system is B16F10 cells. Put plainly: Anti-melanogenesis activity on B16F10 murine melanomas. Type of data set: cell-based. As to conditions: 20 μg/ml, 72 h. The gist of the method:
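B16F10 murine melanoma cells (ATCC; DMEM with 10 % FBS) are seeded in 6-well plates and held 24 h in a CO₂ incubator, then exposed to test compound for 72 h. Cells are washed with 1xPBS, dissolved in 10 % NaOH at 60 °C for 1 h, and melanin is read at 450 nm. % anti-melanogenesis = 100 − (Mt/Mc × 100) versus untreated control. Triplicate, three independent experiments; mean ± SD.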

In a further data set the test system is melanocytes. Conditions: 1 mM for 48 h; cited from earlier work.

Molecules are shown by their SMILES.

As for `COc1cc(/C=C/C(=O)CC(=O)/C=C/c2ccc(O)c(OC)c2)ccc1O` [CC, Curcumin], the melanocyte viability result in the data set with human melanocytes is listed as “without affecting melanocyte viability”.
`OC[C@H]1O[C@@H](Oc2ccc(O)cc2)[C@H](O)[C@@H](O)[C@@H]1O` [arbutin]: in the data set on tyrosinase, the pigmentation reduction was 43.5%.
For the molecule `CC(=O)Cc1cc(=O)c2c(C)cc(O)c([C@@H]3O[C@H](CO)[C@@H](O)[C@H](O)[C@H]3O)c2o1` [aloesin], the pigmentation reduction in the data set with tyrosinase is listed as 34%.
In the case of `OC[C@H]1O[C@H](Oc2ccc(O)cc2)[C@H](O)[C@@H](O)[C@@H]1O` [AA, Alpha arbutin], the “melanin content and tyrosinase activity” value in data set [1] (0.25–0.5 mM) was “decreased melanin content and tyrosinase activity in a dose-dependent manner”. For the same molecule, the cell proliferation result in data set [1] (0.25–1 mM) is “no effect on cell proliferation”.
Regarding `O=c1cc(CO)occ1O` [kojic acid], the “% Anti-melanogenesis” value in the data set with B16F10 cells was found to be 44.54 ± 2.47%.
For `O=C1O[C@H]([C@@H](O)CO)C([O-])=C1OP(=O)([O-])[O-].O=C1O[C@H]([C@@H](O)CO)C([O-])=C1OP(=O)([O-])[O-].[Mg+2].[Mg+2].[Mg+2]` [MAP, Magnesium ascorbyl phosphate], the “cytotoxic or cell growth inhibiting effects” value in the data set with melanocytes is listed as “no noticeable cytotoxic or cell growth inhibiting effects”.

The record behind these values is article PMC11315199 (Heliyon, 2024).
